Laboratory results reported in ChEMBL document CHEMBL3286113, “New potent antibacterial oxazolidinone (MRX-I) with an improved class safety profile” (J Med Chem, 2014).
Converted amounts (≈) assume the structure as drawn.

Assays:
[1] = Cmax in human at 800 mg, po administered as single dose with meal measured on day 1; format: ADME, organism-based; design: dose 800 mg, route oral; details: in vivo
Method in brief: (§1)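 Randomized, double-blind, placebo-controlled multiple-dose study in 32 healthy subjects, half male and half female. Each dose was taken with a meal, at 600 or 800 mg, 28 doses over 15 days. A single dose on days 1 and 15 gave full PK; BID (Q12h) dosing ran on days 2–14.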

[2] = Tmax in human at 800 mg, po administered as single dose with meal measured on day 1; format: ADME, organism-based; details: in vivo
Method in brief: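 Randomized, double-blind, placebo-controlled multiple-dose study in 32 healthy subjects, half male and half female. Dosing was 600 or 800 mg orally with a meal, 28 doses over 15 days. A single dose was given on days 1 and 15 for full PK, with Q12h (BID) dosing on days 2−14.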

[3] = Cmax in human at 800 mg, po administered as single dose with meal measured on day 15; format: ADME, organism-based; design: dose 800 mg, route oral; details: in vivo; method in brief: as §1
Homo sapiens = assay: Drug uptake in human at 600 to 800 mg, po administered as single dose with meal measured on day 1 and day 15; format: ADME, organism-based; details: in vivo; method in brief: as §1
Rattus norvegicus [4] = assay: Drug uptake in rat at 20 to 300 mg/kg/day, po bid administered for 4 weeks measured after day 28; format: ADME, organism-based; design: route oral; details: in vivo, 672 h
Method in brief: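 Rats, 10 per sex per group, dosed orally twice daily at 20, 100 and 200 mg/kg/day for 4 weeks, then a 4-week recovery. The top dose was raised to 300 mg/kg/day on day 15. Toxicokinetic blood samples were drawn on days 1, 14 and 28.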

Rattus norvegicus [5] = assay: Toxicity in female rat assessed as effect on hematocrit level at 20 mg/kg/day, po bid administered for 4 weeks (reference value: 39.08%); format: organism-based; design: route oral; details: in vivo, 672 h
Rattus norvegicus [6] = assay: Toxicity in female rat assessed as effect on mean corpuscular volume at 20 mg/kg/day, po bid administered for 4 weeks (reference value: 53.72 fL); format: organism-based; design: route oral; details: in vivo, 672 h
Rattus norvegicus [7] = assay: Toxicity in female rat assessed as effect on mean corpuscular hemoglobin level at 20 mg/kg/day, po bid administered for 4 weeks (reference value: 19.5 pg); format: organism-based; design: route oral; details: in vivo, 672 h
Rattus norvegicus [8] = assay: Toxicity in female rat assessed as effect on lymphocyte count at 20 mg/kg/day, po bid administered for 4 weeks (reference value: 74.8%); format: organism-based; design: route oral; details: in vivo, 672 h
Rattus norvegicus [9] = assay: Toxicity in female rat assessed as effect on reticulocyte count at 20 mg/kg/day, po bid administered for 4 weeks (reference value: 1.48%); format: organism-based; design: route oral; details: in vivo, 672 h
[10] = target: T1, Amine oxidase [flavin-containing] A (Homo sapiens, UniProt P21397); assay: Inhibition of MAO-A (unknown origin) using tyramine as substrate after 30 to 60 mins by fluorescence plate reader analysis
T1 sequence (P21397 whole entry): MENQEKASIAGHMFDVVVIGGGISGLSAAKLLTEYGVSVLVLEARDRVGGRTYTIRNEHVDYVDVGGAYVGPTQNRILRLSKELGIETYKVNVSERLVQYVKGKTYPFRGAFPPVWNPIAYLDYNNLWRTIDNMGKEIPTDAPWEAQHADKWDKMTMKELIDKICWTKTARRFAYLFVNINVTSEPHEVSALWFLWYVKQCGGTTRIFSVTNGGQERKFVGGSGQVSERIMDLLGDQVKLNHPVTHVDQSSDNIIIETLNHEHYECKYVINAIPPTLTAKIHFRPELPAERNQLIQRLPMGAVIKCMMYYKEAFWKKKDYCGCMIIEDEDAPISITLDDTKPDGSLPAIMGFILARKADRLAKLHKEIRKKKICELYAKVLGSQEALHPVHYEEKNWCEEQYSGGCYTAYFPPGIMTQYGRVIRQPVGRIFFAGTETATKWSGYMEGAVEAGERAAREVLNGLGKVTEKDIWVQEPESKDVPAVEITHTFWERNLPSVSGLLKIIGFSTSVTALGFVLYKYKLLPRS

Cytochrome P450 2E1 = Cytochrome P450 2E1 (Homo sapiens, UniProt P05181); assay: Inhibition of CYP2E1 (unknown origin); format: ADME
Sequence of Cytochrome P450 2E1 (P05181 whole entry): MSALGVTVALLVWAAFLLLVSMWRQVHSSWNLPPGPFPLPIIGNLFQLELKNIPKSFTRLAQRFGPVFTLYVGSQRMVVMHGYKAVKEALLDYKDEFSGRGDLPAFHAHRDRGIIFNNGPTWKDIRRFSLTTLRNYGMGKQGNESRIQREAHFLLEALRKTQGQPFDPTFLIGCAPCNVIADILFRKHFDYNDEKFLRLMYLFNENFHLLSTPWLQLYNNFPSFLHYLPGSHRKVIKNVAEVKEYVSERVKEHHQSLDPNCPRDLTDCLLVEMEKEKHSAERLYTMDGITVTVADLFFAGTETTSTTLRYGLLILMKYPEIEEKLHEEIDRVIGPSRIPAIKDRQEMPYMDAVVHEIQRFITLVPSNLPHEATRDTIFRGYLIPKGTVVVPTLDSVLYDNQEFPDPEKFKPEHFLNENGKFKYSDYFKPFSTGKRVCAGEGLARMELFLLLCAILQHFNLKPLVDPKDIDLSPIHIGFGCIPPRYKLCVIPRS

Cytochrome P450 2D6 = Cytochrome P450 2D6 (Homo sapiens, UniProt P10635); assay: Inhibition of CYP2D6 (unknown origin) at 1 to 200 uM; format: ADME
Sequence of Cytochrome P450 2D6 (P10635 whole entry): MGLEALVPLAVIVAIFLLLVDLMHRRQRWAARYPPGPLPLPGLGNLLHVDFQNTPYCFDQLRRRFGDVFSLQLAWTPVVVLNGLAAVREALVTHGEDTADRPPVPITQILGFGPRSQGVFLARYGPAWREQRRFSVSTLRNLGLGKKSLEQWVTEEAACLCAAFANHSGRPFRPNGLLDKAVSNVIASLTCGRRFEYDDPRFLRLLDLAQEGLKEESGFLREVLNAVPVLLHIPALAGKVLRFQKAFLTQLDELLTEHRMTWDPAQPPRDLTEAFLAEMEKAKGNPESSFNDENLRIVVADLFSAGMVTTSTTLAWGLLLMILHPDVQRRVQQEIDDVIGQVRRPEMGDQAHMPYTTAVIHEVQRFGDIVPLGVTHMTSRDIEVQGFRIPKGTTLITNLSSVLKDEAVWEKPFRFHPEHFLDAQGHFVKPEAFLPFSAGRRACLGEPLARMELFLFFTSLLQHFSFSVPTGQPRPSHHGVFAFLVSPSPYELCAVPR

Cytochrome P450 1A2 = Cytochrome P450 1A2 (Homo sapiens, UniProt P05177); assay: Inhibition of CYP1A2 (unknown origin) at 1 to 200 uM; format: ADME
Sequence of Cytochrome P450 1A2 (P05177 whole entry): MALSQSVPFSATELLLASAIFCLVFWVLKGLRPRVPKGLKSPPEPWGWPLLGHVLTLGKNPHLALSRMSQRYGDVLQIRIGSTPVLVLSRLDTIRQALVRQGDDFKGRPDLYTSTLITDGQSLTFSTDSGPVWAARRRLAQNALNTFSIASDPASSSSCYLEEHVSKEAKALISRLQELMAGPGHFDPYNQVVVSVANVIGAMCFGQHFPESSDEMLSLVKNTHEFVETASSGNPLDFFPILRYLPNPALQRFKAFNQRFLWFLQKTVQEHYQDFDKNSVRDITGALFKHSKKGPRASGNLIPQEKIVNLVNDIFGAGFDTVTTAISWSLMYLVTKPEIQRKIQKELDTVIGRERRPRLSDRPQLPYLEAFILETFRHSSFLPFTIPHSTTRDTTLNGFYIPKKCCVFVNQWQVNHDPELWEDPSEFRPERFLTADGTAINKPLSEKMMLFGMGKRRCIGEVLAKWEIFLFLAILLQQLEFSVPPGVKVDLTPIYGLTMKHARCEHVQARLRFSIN

[11] = Clastogenicity in CHL cells assessed as induction of structural chromosomal aberration at 25 to 200 ug/mL measured over 24 hrs in presence of metabolic activation; format: toxicity, cell-based, Cricetulus griseus; details: chinese hamster
Method in brief: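 Chinese hamster lung cells scored for structural chromosome aberrations with or without metabolic activation. Exposure was 50–400 μg/mL over 6 h, or 25–200 μg/mL over 24 h.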

Staphylococcus aureus [12] = assay: Antibacterial activity against Staphylococcus aureus; format: functional
[13] = Myelosuppression activity against human CD34-positive blood stem/progenitor cells assessed as growth inhibition after 9 to 10 days by CellTiter-Glo luminescent assay
[14] = test system: Staphylococcus epidermidis; assay: Antibacterial activity against methicillin-resistant Staphylococcus epidermidis; format: functional
[15] = test system: Staphylococcus epidermidis; assay: Antibacterial activity against methicillin-sensitive Staphylococcus epidermidis; format: functional
[16] = test system: Staphylococcus haemolyticus; assay: Antibacterial activity against Staphylococcus haemolyticus; format: functional
Staphylococcus aureus [17] = assay: Antibacterial activity against Staphylococcus aureus measured after 5 serial passages; format: functional
Staphylococcus aureus [18] = assay: Antibacterial activity against Staphylococcus aureus measured after 8 serial passages; format: functional
Staphylococcus aureus [19] = assay: Antibacterial activity against methicillin-sensitive Staphylococcus aureus ATCC 29213 in mouse thigh infection model assessed as reduction of log10 CFU per thigh at 10 mg/kg, po; format: functional
Method in brief: (§2)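 Mouse thigh infection with S. aureus ATCC29213 (MSSA), 10 animals per dosing group. Oral doses were 5, 10, 20, 40 and 80 mg/kg. The read-out was log CFU per thigh after treatment, and the reduction (ΔLogCFU/thigh) was reported.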

Staphylococcus aureus [20] = assay: Antibacterial activity against methicillin-sensitive Staphylococcus aureus ATCC 29213 in mouse thigh infection model assessed as reduction of log10 CFU per thigh at 40 mg/kg, po; format: functional; method in brief: as §2
Staphylococcus aureus [21] = assay: Antibacterial activity against methicillin-resistant Staphylococcus aureus isolate 0605 in mouse thigh infection model assessed as reduction of log10 CFU per thigh at 5 mg/kg, po; format: functional
[22] = Tmax in po dosed dog; format: ADME, organism-based, Canis lupus familiaris; details: in vivo
[23] = Tmax in female rat at 45 mg/kg, po; format: ADME, organism-based; design: dose 45 mg/kg, route oral; details: in vivo
Method in brief: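 Male and female rats received single oral doses of 5, 15 or 45 mg/kg, with 5 mg/kg iv as a reference arm. Tmax was read from the plasma concentration–time profile for each gender.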

[24] = Cmax in male rat at 45 mg/kg, po; format: ADME, organism-based; design: dose 45 mg/kg, route oral; details: in vivo
[25] = Cmax in female rat at 45 mg/kg, po; format: ADME, organism-based; design: dose 45 mg/kg, route oral; details: in vivo
Rattus norvegicus [26] = assay: Toxicity in rat assessed as mortality at 200 mg/kg, po bid administered for 4 weeks measured on day 14; format: organism-based; design: dose 200 mg/kg, route oral; details: in vivo, 672 h
Method in brief: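 Rats, 10 per gender per group, given drug orally twice daily at 20, 100 and 200/300 mg/kg/day for 4 weeks, then a 4-week recovery period. The top dose of 200 mg/kg/day was raised to 300 mg/kg/day on day 15. The comparator was dosed the same way at 100 and 200 mg/kg/day. Monitoring covered mortality, body weight, hematology and bone marrow, with blood taken for TK on days 1, 14 and 28.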

`O=C1C=CN(c2c(F)cc(N3C[C@H](CNc4ccon4)OC3=O)c(F)c2F)CC1` [CONTEZOLID] showed a Cmax [1] of 27800 ng/mL, a Tmax [2] of 51 min and a Cmax [3] of 26400 ng/mL. For the same compound, the Drug uptake (Homo sapiens) was “Not Active”, the Drug uptake (Rattus norvegicus [4]) was “Not Active” and the Activity (Rattus norvegicus [5]) was 37.16%. The Activity (Rattus norvegicus [6]) was 54.52 fL, the Activity (Rattus norvegicus [7]) was 20.2 pg and the Activity (Rattus norvegicus [8]) was 83.4%. It also gave an Activity (Rattus norvegicus [9]) of 1.3%, an IC50 [10] of 103 µM and an IC50 (Cytochrome P450 2E1) of 9.6 µM. The “inhibition (INH)” value (Cytochrome P450 2D6) was “Not Active”, the “inhibition (INH)” value (Cytochrome P450 1A2) was “Not Active” and the Activity [11] was “Non-toxic”. For the same compound, the MIC (Staphylococcus aureus [12]) was 2 µg/mL (≈ 4.9 µM), the IC50 [13] was 15.7 µg/mL (≈ 38.4 µM) and the MIC50 [14] was 0.25 µg/mL (≈ 0.612 µM). The MIC90 [14] was 0.5 µg/mL (≈ 1.22 µM), the MIC [15] was 0.25 µg/mL (≈ 0.612 µM) and the MIC50 [15] was 0.25 µg/mL (≈ 0.612 µM). The MIC90 [15] was 0.5 µg/mL (≈ 1.22 µM), the MIC50 [16] was 0.5 µg/mL (≈ 1.22 µM) and the MIC90 [16] was 0.5 µg/mL (≈ 1.22 µM). It also gave an MIC (Staphylococcus aureus [17]) of 2 µg/mL (≈ 4.9 µM), an MIC (Staphylococcus aureus [18]) of 2 µg/mL (≈ 4.9 µM) and a deltalog10CFU (Staphylococcus aureus [19]) of 3.29. For the same compound, the deltalog10CFU (Staphylococcus aureus [20]) was 3.42, the deltalog10CFU (Staphylococcus aureus [21]) was 2.45 and the Tmax [22] was 30 min. For the same compound, the Tmax [23] was 100 min, the Cmax [24] was 27800 ng/mL and the Cmax [25] was 50000 ng/mL. For the same compound, the Activity (Rattus norvegicus [26]) was “Toxic”.
